# Measured values: ChEMBL document CHEMBL1154596, “The effects of C-terminal modifications on the opioid activity of [N-benzylTyr(1)]dynorphin A-(1-11) analogues” (J Med Chem, 2009)
# Assays:
# Rattus norvegicus = species on record: Rattus norvegicus; assay: Selectivity ratio of Ki for rat kappa opioid receptor to Ki for rat mu opioid receptor
# [1] = molecular target: Kappa-type opioid receptor (Rattus norvegicus, UniProt P34975); assay: Displacement of [3H]diprenorphine from rat kappa opioid receptor expressed in CHO cells; assay type: cell-based
# Chain of Kappa-type opioid receptor (P34975 whole entry): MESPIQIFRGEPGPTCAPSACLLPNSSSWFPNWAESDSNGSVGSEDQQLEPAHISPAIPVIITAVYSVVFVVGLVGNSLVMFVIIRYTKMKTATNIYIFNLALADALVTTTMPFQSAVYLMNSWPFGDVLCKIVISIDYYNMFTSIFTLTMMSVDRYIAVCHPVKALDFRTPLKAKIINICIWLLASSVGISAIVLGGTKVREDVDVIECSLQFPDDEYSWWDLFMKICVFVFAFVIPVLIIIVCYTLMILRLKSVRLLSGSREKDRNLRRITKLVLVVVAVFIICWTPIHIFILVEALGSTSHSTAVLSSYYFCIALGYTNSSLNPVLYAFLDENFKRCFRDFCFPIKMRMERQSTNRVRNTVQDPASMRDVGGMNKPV
# In short: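 Radioligand competition binding on membranes of CHO cells stably expressing cloned rat KOR, rat MOR or mouse DOR. […] Ki values are mean ± SEM of at least three independent experiments.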
# [2] = Selectivity ratio of Ki for rat kappa opioid receptor to Ki for mouse delta opioid receptor
# Mu-type opioid receptor = Mu-type opioid receptor (Rattus norvegicus, UniProt P33535); assay: Displacement of [3H]DAMGO from rat mu opioid receptor expressed in CHO cells; assay type: cell-based
# Chain of Mu-type opioid receptor (P33535 whole entry): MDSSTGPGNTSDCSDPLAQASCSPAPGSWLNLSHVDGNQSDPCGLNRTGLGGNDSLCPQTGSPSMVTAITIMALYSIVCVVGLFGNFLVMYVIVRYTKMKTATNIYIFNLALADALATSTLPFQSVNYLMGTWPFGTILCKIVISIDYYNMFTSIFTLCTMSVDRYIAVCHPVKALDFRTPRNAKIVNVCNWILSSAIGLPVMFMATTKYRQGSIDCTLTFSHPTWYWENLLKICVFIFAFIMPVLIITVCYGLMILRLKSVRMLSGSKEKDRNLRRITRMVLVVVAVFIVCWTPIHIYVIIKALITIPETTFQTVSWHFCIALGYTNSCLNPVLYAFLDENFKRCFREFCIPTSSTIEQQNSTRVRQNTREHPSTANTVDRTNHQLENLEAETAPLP
# In short: (§1)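 Radioligand competition binding on membranes of CHO cells stably expressing cloned rat KOR, rat MOR or mouse DOR. Ki values are mean ± SEM of at least three independent experiments.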
# [3] = molecular target: Delta-type opioid receptor (Mus musculus, UniProt P32300); assay: Displacement of [3H]DPDPE from mouse delta opioid receptor expressed in CHO cells; assay type: cell-based; in short: as §1
# Chain of Delta-type opioid receptor (P32300 whole entry): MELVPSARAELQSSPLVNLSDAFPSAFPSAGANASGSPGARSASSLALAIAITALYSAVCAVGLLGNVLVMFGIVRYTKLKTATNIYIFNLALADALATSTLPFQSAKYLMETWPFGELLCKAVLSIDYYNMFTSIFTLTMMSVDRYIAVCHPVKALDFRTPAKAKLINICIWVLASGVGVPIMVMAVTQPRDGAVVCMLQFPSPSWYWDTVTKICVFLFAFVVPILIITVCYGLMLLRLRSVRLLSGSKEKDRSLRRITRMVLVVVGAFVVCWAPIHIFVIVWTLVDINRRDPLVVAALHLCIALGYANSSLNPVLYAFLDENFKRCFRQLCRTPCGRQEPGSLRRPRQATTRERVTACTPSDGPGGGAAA
# [4] = molecular target: Kappa-type opioid receptor (Rattus norvegicus) (UniProt P34975); assay: Activity at rat kappa opioid receptor expressed in CHO cells assessed as inhibition of adenylyl cyclase activity at 10 uM relative to Dyn A-(1-13)NH2; assay type: functional, cell-based
# Chain of Kappa-type opioid receptor (Rattus norvegicus) (P34975 whole entry): as the sequence (P34975 whole entry) above
# In short: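 CHO cells stably expressing cloned rat KOR. Adenylyl cyclase inhibition was measured with each peptide at 10 μM. Efficacy is expressed relative to the maximal inhibition by the reference agonist Dyn A-(1-13)NH2 (100 nM). Values are mean ± SEM of at least three independent experiments.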
smiles,measurement,setting,value
CC(=O)NC[C@H](NC(=O)[C@H](CCCNC(=N)N)NC(=O)[C@H](CCCNC(=N)N)NC(=O)[C@@H](CC(N)=O)NC(=O)[C@H](Cc1ccccc1)NC(=O)CNC(=O)CNC(=O)[C@H](Cc1ccc(O)cc1)NCc1ccccc1)C(=O)N[C@@H](CCCNC(=N)N)C(=O)N1CCC[C@H]1C(=O)N[C@@H](CCCCN)C(N)=O,Ratio Ki,Rattus norvegicus,25
same,Ki,[1],66.9 nM
same,Ratio Ki,[2],149
same,Ki,Mu-type opioid receptor,1660 nM
same,Ki,[3],> 10000 nM
CC(C)C[C@H](NC(=O)[C@H](Cc1ccccc1)NC(=O)CNC(=O)CNC(=O)[C@H](Cc1ccc(O)cc1)NCc1ccccc1)C(=O)N[C@@H](CCCNC(=N)N)C(=O)N(C)[C@@H](CCCNC(=N)N)C(=O)N[C@H](C)C(=O)N[C@@H](CCCNC(=N)N)C(=O)N1CCC[C@@H]1C(=O)N[C@@H](CCCCN)C(N)=O,Ratio Ki,Rattus norvegicus,16
same,Ratio Ki,[2],151
same,inhibition,[4],70%
CC(C)C[C@H](NC(=O)[C@H](Cc1ccccc1)NC(=O)CNC(=O)CNC(=O)[C@H](Cc1ccc(O)cc1)NCc1ccccc1)C(=O)N[C@@H](CCCNC(=N)N)C(=O)N[C@@H](CCCNC(=N)N)C(=O)N[C@H](C)C(=O)N[C@@H](CCCNC(=N)N)C(=O)N1CCC[C@@H]1C(=O)N[C@@H](CCCCN)C(N)=O,Ratio Ki,Rattus norvegicus,15
same,Ratio Ki,[2],109
same,inhibition,[4],70%
CC(C)C[C@H](NC(=O)[C@H](Cc1ccccc1)NC(=O)CNC(=O)CNC(=O)[C@H](Cc1ccc(O)cc1)NCc1ccccc1)C(=O)N[C@@H](CCCNC(=N)N)C(=O)N(C)[C@@H](CCCNC(=N)N)C(=O)N[C@H](C)C(=O)N[C@@H](CCCNC(=N)N)C(=O)N1CCC[C@H]1C(=O)N[C@@H](CCCCN)C(N)=O,Ratio Ki,Rattus norvegicus,14
same,Ratio Ki,[2],147
same,inhibition,[4],70%
CC[C@H](C)[C@H](NC(=O)[C@H](CCCNC(=N)N)N(C)C(=O)[C@H](CCCNC(=N)N)NC(=O)[C@H](CC(C)C)NC(=O)[C@H](Cc1ccccc1)NC(=O)CNC(=O)CNC(=O)[C@H](Cc1ccc(O)cc1)NCc1ccccc1)C(=O)N[C@@H](CCCNC(=N)N)C(=O)N1CCC[C@@H]1C(=O)N[C@@H](CCCCN)C(N)=O,inhibition,[4],70%
CC(C)C[C@H](NC(=O)[C@H](Cc1ccccc1)NC(=O)CNC(=O)CNC(=O)[C@H](Cc1ccc(O)cc1)NCc1ccccc1)C(=O)N[C@@H](CCCNC(=N)N)C(=O)N[C@@H](CCCNC(=N)N)C(=O)N[C@H](C)C(=O)N[C@@H](CCCNC(=N)N)C(=O)N1CCC[C@H]1C(=O)N[C@@H](CCCCN)C(N)=O,Ratio Ki,Rattus norvegicus,11
same,Ratio Ki,[2],80
same,inhibition,[4],70%
CC[C@H](C)[C@H](NC(=O)[C@H](CCCNC(=N)N)N(C)C(=O)[C@H](CCCNC(=N)N)NC(=O)[C@H](CC(C)C)NC(=O)[C@H](Cc1ccccc1)NC(=O)CNC(=O)CNC(=O)[C@H](Cc1ccc(O)cc1)NCc1ccccc1)C(=O)N[C@@H](CCCNC(=N)N)C(=O)N1CCC[C@H]1C(=O)N[C@@H](CCCCN)C(N)=O,inhibition,[4],70%
